Measured values reported in ChEMBL document CHEMBL1629527, “In vitro antifungal activities of bis(alkylpyridinium)alkane compounds against pathogenic yeasts and molds” (Antimicrob Agents Chemother, 2010).

Assays:
[1] = Antifungal activity against Exophiala jeanselmei 03-200268 after 48 to 72 hrs; type: functional
Procedure, shortened: (§1)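 CLSI M38-A2 broth microdilution for molds in RPMI 1640 with L-glutamine and no bicarbonate, buffered with 0.165 M MOPS to pH 7.0. Compounds were dissolved in water and tested at 0.175–87.5 μM final, 35°C, up to 7 days. MIC was read visually as 100% inhibition versus growth control. For MFC, clear wells were plated on SDA and the lowest concentration with no colonies taken. Each isolate was run in duplicate, two independent experiments.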

[2] = Antifungal activity against Paecilomyces lilacinus 05-200601 after 48 to 72 hrs; type: functional; settings: Purpureocillium lilacinum; procedure, shortened: as §1
[3] = test system: Aspergillus fumigatus; experiment: Antifungal activity against Aspergillus fumigatus ATCC 204305 after 48 to 72 hrs; type: functional; procedure, shortened: as §1
[4] = test system: Aspergillus fumigatus; experiment: Antifungal activity against Aspergillus fumigatus 05-203114 after 48 to 72 hrs; type: functional; procedure, shortened: as §1
[5] = test system: Aspergillus flavus; experiment: Antifungal activity against Aspergillus flavus ATCC 204304 after 48 to 72 hrs; type: functional
Procedure, shortened: (§2)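 MFC: after the MIC read, 30-μl aliquots from each well without visible growth were plated onto Sabouraud dextrose agar and incubated at 35°C. Reading was at 48–72 h for yeasts and up to 7 days for molds. MFC was the lowest concentration with no colonies.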

[6] = test system: Aspergillus flavus; experiment: Antifungal activity against Aspergillus flavus 05-203758 after 48 to 72 hrs; type: functional; procedure, shortened: as §1
[7] = test system: Aspergillus terreus; experiment: Antifungal activity against Aspergillus terreus 05-202844 after 48 to 72 hrs; type: functional; procedure, shortened: as §2
[8] = test system: Lomentospora prolificans; experiment: Antifungal activity against Scedosporium prolificans 05-203060 after 48 to 72 hrs; type: functional; procedure, shortened: as §1
[9] = test system: Exophiala spinifera; experiment: Antifungal activity against Exophiala spinifera 03-200803 after 24 to 72 hrs by broth microdilution method; type: functional
Procedure, shortened: (§3)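 Mold isolates subcultured on potato dextrose agar, then tested by CLSI M38-A2 broth microdilution in RPMI 1640 (L-glutamine, no bicarbonate) buffered to pH 7.0 with 0.165 M MOPS. Compounds were dissolved in water and tested at a final 0.175–87.5 μM. Plates were incubated at 35°C. MIC was read visually as the lowest concentration giving 100% inhibition versus the growth control. Each isolate was run in duplicate in two independent experiments.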

[10] = test system: Fusarium solani; experiment: Antifungal activity against Fusarium solani 04-203102 after 24 to 72 hrs by broth microdilution method; type: functional; procedure, shortened: as §3
[11] = Antifungal activity against Paecilomyces lilacinus 05-200601 after 24 to 72 hrs by broth microdilution method; type: functional; settings: Purpureocillium lilacinum; procedure, shortened: as §3
[12] = test system: Rhizopus arrhizus; experiment: Antifungal activity against Rhizopus oryzae 05-203111 after 24 to 72 hrs by broth microdilution method; type: functional; procedure, shortened: as §3
[13] = test system: Pichia kudriavzevii; experiment: Antifungal activity against Candida krusei […] after 48 to 72 hrs; type: functional; procedure, shortened: as §2
[14] = test system: Candida parapsilosis; experiment: Antifungal activity against Candida parapsilosis 04-202398 after 48 to 72 hrs; type: functional; settings: Lodderomyces parapsilosis
Procedure, shortened: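 CLSI M27-A3 broth microdilution for yeasts in RPMI 1640 with L-glutamine and no bicarbonate, buffered with 0.165 M MOPS to pH 7.0. Compounds were dissolved in water and tested at 0.175–87.5 μM final, 35°C. MIC was read visually at 24–72 h as 100% inhibition versus growth control. For MFC, 30 μl from clear wells went onto SDA at 35°C for 48–72 h, reading the lowest concentration without colonies. Duplicates, two independent runs.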

[15] = test system: Aspergillus fumigatus; experiment: Antifungal activity against Aspergillus fumigatus 05-203114 after 24 to 72 hrs by broth microdilution method; type: functional
Procedure, shortened: (§4)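 Broth microdilution MIC per CLSI M27-A3 (yeasts) or M38-A2 (molds). RPMI 1640 with L-glutamine, without bicarbonate, buffered to pH 7.0 with 0.165 M MOPS. Final test range for the compounds was 0.175–87.5 μM. Incubation at 35°C with visual reading at 24–72 h. MIC was the lowest concentration giving 100% inhibition versus the growth control (azoles 50% or 100%, by organism). Each isolate was run in duplicate in two independent experiments.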

[16] = test system: Aspergillus flavus; experiment: Antifungal activity against Aspergillus flavus ATCC 204304 after 24 to 72 hrs by broth microdilution method; type: functional; procedure, shortened: as §4
[17] = test system: Aspergillus flavus; experiment: Antifungal activity against Aspergillus flavus 05-203758 after 24 to 72 hrs by broth microdilution method; type: functional; procedure, shortened: as §4
[18] = test system: Aspergillus terreus; experiment: Antifungal activity against Aspergillus terreus 05-202844 after 24 to 72 hrs by broth microdilution method; type: functional; procedure, shortened: as §4
[19] = test system: Lomentospora prolificans; experiment: Antifungal activity against Scedosporium prolificans 05-203060 after 24 to 72 hrs by broth microdilution method; type: functional; procedure, shortened: as §3
[20] = test system: Scedosporium apiospermum; experiment: Antifungal activity against Scedosporium apiospermum 05-203100 after 24 to 72 hrs by broth microdilution method; type: functional; procedure, shortened: as §3
[21] = test system: Cunninghamella bertholletiae; experiment: Antifungal activity against Cunninghamella bertholletiae 99-12187 after 24 to 72 hrs by broth microdilution method; type: functional; procedure, shortened: as §4
[22] = test system: Lichtheimia corymbifera; experiment: Antifungal activity against Absidia corymbifera 04-200170 after 24 to 72 hrs by broth microdilution method; type: functional; procedure, shortened: as §4
[23] = test system: Aspergillus fumigatus; experiment: Antifungal activity against Aspergillus fumigatus ATCC 204305 after 24 to 72 hrs by broth microdilution method; type: functional; procedure, shortened: as §4
[24] = test system: Cryptococcus gattii species complex; experiment: Antifungal activity against Cryptococcus gattii 05-200122 after 24 to 72 hrs by broth microdilution method; type: functional, Cryptococcus bacillisporus; procedure, shortened: as §4
[25] = test system: Cryptococcus neoformans; experiment: Antifungal activity against Cryptococcus neoformans 05-202523 after 24 to 72 hrs by broth microdilution method; type: functional; procedure, shortened: as §4
[26] = test system: Cryptococcus neoformans; experiment: Antifungal activity against Cryptococcus neoformans ATCC 90112 after 24 to 72 hrs by broth microdilution method; type: functional; procedure, shortened: as §4
[27] = test system: Candida tropicalis; experiment: Antifungal activity against Candida tropicalis 04-202361 after 24 to 72 hrs by broth microdilution method; type: functional; procedure, shortened: as §4
[28] = test system: Nakaseomyces glabratus; experiment: Antifungal activity against Candida glabrata 04-202345 after 24 to 72 hrs by broth microdilution method; type: functional; procedure, shortened: as §4
[29] = test system: Candida parapsilosis; experiment: Antifungal activity against Candida parapsilosis 04-202398 after 24 to 72 hrs by broth microdilution method; type: functional; settings: Lodderomyces parapsilosis; procedure, shortened: as §4
[30] = test system: Pichia kudriavzevii; experiment: Antifungal activity against Candida krusei ATCC 9258 after 24 to 72 hrs by broth microdilution method; type: functional; procedure, shortened: as §4
[31] = test system: Pichia kudriavzevii; experiment: Antifungal activity against Candida krusei 04-202328 after 24 to 72 hrs by broth microdilution method; type: functional; procedure, shortened: as §4
[32] = test system: Candida parapsilosis; experiment: Antifungal activity against Candida parapsilosis ATCC 22019 after 24 to 72 hrs by broth microdilution method; type: functional; settings: Lodderomyces parapsilosis; procedure, shortened: as §4
[33] = test system: Pichia kudriavzevii; experiment: Antifungal activity against Candida krusei ATCC 6258 after 24 to 72 hrs by broth microdilution method; type: functional; procedure, shortened: as §4
[34] = test system: Candida albicans; experiment: Antifungal activity against Candida albicans ATCC 10231 after 24 to 72 hrs by broth microdilution method; type: functional; procedure, shortened: as §4
[35] = test system: Candida albicans; experiment: Antifungal activity against Candida albicans ATCC 90028 after 24 to 72 hrs by broth microdilution method; type: functional; procedure, shortened: as §4
[36] = test system: Lichtheimia corymbifera; experiment: Antifungal activity against Absidia corymbifera 04-200170 after 48 to 72 hrs; type: functional; procedure, shortened: as §1
[37] = Antifungal activity against Exophiala jeanselmei 03-200268 after 24 to 72 hrs by broth microdilution method; type: functional; procedure, shortened: as §4
[38] = test system: Fusarium solani; experiment: Antifungal activity against Fusarium solani 04-203102 after 48 to 72 hrs; type: functional
Procedure, shortened: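 After the broth microdilution MIC read, suspension from every well without visible growth was plated onto Sabouraud dextrose agar and incubated at 35°C, up to 7 days for molds. MFC was taken as the lowest drug concentration with no colonies.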

[39] = test system: Cryptococcus neoformans; experiment: Antifungal activity against Cryptococcus neoformans ATCC 90112 after 48 to 72 hrs; type: functional; procedure, shortened: as §2
[40] = test system: Cryptococcus neoformans; experiment: Antifungal activity against Cryptococcus neoformans 05-202523 after 48 to 72 hrs; type: functional; procedure, shortened: as §2
[41] = test system: Cunninghamella bertholletiae; experiment: Antifungal activity against Cunninghamella bertholletiae 99-12187 after 48 to 72 hrs; type: functional; settings: in the assay text read “for up to 7 days” for “after 48 to 72 hrs”; procedure, shortened: as §2

SMILES	MFC [3] [µg/mL]	MFC [4] [µg/mL]	MFC [5] [µg/mL]	MFC [7] [µg/mL]	MIC [9] [µg/mL]	MIC [10] [µg/mL]	MIC [11] [µg/mL]	MIC [12] [µg/mL]	MFC [14] [µg/mL]	MIC [15] [µg/mL]	MIC [16] [µg/mL]	MIC [17] [µg/mL]	MIC [18] [µg/mL]	MIC [19] [µg/mL]	MIC [20] [µg/mL]	MIC [21] [µg/mL]	MIC [22] [µg/mL]	MIC [23] [µg/mL]	MIC [24] [µg/mL]	MIC [25] [µg/mL]	further results
CCCCCc1cc[n+](CCCCCCCCCCCC[n+]2ccc(CCCCC)c(CCCCC)c2)cc1CCCCC.[Cl-].[Cl-]	14.9	14.9	14.9	1.86	1.86	14.9	14.9	1.86	14.9	7.5	7.5	14.9	0.93	1.86	3.7	7.5	14.9	7.5	1.86	7.5	MFC [1]: 3.7 µg/mL; MFC [2]: 29.8 µg/mL; MFC [6]: 29.8 µg/mL; MFC [8]: 3.7 µg/mL; MFC [13]: 3.7 µg/mL; MIC [26]: 1.86 µg/mL; MIC [27]: 1.86 µg/mL; MIC [28]: 0.93 µg/mL; MIC [29]: 7.5 µg/mL; MIC [30]: 1.86 µg/mL; MIC [31]: 1.86 µg/mL; MIC [32]: 1.86 µg/mL; MIC [33]: 1.86 µg/mL; MIC [34]: 1.86 µg/mL; MIC [35]: 1.86 µg/mL; MFC [36]: 27.8 µg/mL; MIC [37]: 1.86 µg/mL
CCCCC(CCCC)c1cc[n+](CCCCCCCCCCCC[n+]2ccc(C(CCCC)CCCC)c(C)c2)cc1C.[Cl-].[Cl-]	29.8	59.7	59.7	14.9	1.86	29.8	59.7	3.7	29.8	14.9	14.9	59.7	3.7	3.7	1.86	14.9	29.8	14.9	1.86	3.7	MFC [38]: 59.7 µg/mL; MFC [39]: 3.7 µg/mL; MFC [40]: 7.5 µg/mL; MFC [41]: 29.8 µg/mL; MIC [26]: 1.86 µg/mL; MIC [27]: 1.86 µg/mL; MIC [28]: 1.86 µg/mL; MIC [29]: 14.9 µg/mL; MIC [31]: 3.7 µg/mL; MIC [32]: 1.86 µg/mL; MIC [33]: 3.7 µg/mL; MIC [34]: 1.86 µg/mL; MIC [35]: 1.86 µg/mL; MFC [36]: 59.7 µg/mL; MIC [37]: 3.7 µg/mL
